Common to all, as to assay type: ADME
The target of series [1] is T1, Cytochrome P450 3A4 (Homo sapiens, UniProt P08684, S119A). Description: Binding affinity to CYP3A4 (3-22)-deleted S119A mutant (unknown origin) expressed in Escherichia coli by stopped flow assay.
The target in series [2] is T2, Cytochrome P450 3A4 (Homo sapiens, UniProt P08684). Nature of the series: Binding affinity to C-terminal His-tagged wild type CYP3A4 (unknown origin) expressed in Escherichia coli assessed as rate constant of fast phase of reaction by stopped flow assay.
T2 sequence (P08684 whole entry): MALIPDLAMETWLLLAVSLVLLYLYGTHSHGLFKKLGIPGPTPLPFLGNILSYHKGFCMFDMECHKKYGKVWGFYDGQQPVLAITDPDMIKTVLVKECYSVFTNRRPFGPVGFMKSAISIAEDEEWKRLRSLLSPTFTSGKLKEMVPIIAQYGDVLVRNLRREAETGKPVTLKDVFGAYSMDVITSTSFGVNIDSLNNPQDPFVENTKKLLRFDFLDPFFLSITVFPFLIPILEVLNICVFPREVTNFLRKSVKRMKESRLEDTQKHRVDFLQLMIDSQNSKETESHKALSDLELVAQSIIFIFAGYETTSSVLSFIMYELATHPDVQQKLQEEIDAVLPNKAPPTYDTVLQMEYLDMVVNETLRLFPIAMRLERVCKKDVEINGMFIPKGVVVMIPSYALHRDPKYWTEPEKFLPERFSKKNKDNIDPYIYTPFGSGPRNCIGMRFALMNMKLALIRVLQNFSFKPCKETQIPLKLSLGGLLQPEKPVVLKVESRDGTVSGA
The target in series [3] is T1, Cytochrome P450 3A4. Description: Binding affinity to CYP3A4 (3-22)-deleted S119A mutant (unknown origin) expressed in Escherichia coli assessed as increase in melting temperature by spectrophotometric analysis (reference value: 53.5 +/- 0.1 degC).
For series [4], the target named is T1, Cytochrome P450 3A4. Description: Binding affinity to CYP3A4 (3-22)-deleted S119A mutant (unknown origin) expressed in Escherichia coli by spectrophotometric analysis. The settings on record: read-out: Ks. An outline of the steps: (§1)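 Spectrophotometric titration of purified enzyme with small aliquots of ligand in DMSO (final solvent ≤2%) in 50 mM phosphate, pH 7.4, 20% glycerol, 1 mM dithiothreitol; spectra recorded at room temperature and spectral dissociation constant Ks derived from absorbance change vs ligand concentration.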

The target of series [5] is T2, Cytochrome P450 3A4. Description: Inhibition of C-terminal His-tagged wild type CYP3A4 (unknown origin)-mediated hydroxylation of 7-benzyloxy-4-trifluoromethylcoumarin expressed in Escherichia coli after 5 mins by fluorimetric analysis. Put shortly: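 Reconstituted system at room temperature: CYP3A4 (0.3 μM) with rat CPR (0.6 μM) in 25 mM phosphate, pH 7.4, 3 mM MgCl2, preincubated 5 min with inhibitor with or without 100 μM NADPH, then 50 μM BFC added.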

For series [6], the target named is T2, Cytochrome P450 3A4. Nature of the series: Binding affinity to C-terminal His-tagged wild type CYP3A4 (unknown origin) expressed in Escherichia coli assessed as spectral changes by spectrophotometric analysis relative to control. Put shortly:
as §1

Series [7] has as its target T2, Cytochrome P450 3A4. Description: Ratio of ritonavir Ks to compound Ks for C-terminal His-tagged wild type CYP3A4 (unknown origin).
Series [8] addresses T2, Cytochrome P450 3A4. Description: Binding affinity to C-terminal His-tagged wild type CYP3A4 (unknown origin) expressed in Escherichia coli by spectrophotometric analysis. The settings on record: read-out: Ks. Put shortly: as §1
Series [9] has as its target T2, Cytochrome P450 3A4. Description: Binding affinity to C-terminal His-tagged wild type CYP3A4 (unknown origin)-bromoergocryptine complex expressed in Escherichia coli by spectrophotometric analysis. The settings on record: read-out: Ks.
In series [10] the target is T2, Cytochrome P450 3A4. Nature of the series: Ratio of compound binding constant to ritonavir binding constant for C-terminal His-tagged wild type CYP3A4 (unknown origin).
Series [11] has as its target T2, Cytochrome P450 3A4. Description: Binding affinity to C-terminal His-tagged wild type CYP3A4 (unknown origin) expressed in Escherichia coli assessed as increase in melting temperature by spectrophotometric analysis (reference value: 52.1 +/- 0.1 degC).
The target in another series is CYP3A4 (Homo sapiens, UniProt P08684). Nature of the series: Ratio of ritonavir IC50 to compound IC50 for C-terminal His-tagged wild type CYP3A4 (unknown origin). The settings on record: read-out: Ratio IC50.
Sequence of CYP3A4 (P08684 whole entry): as above

Structures are written as SMILES.

By IC50 is commonly meant the concentration that gives 50% inhibition. Higher therefore signals weaker potency.

T1 sequence (P08684 2-503 S119A limits assumed): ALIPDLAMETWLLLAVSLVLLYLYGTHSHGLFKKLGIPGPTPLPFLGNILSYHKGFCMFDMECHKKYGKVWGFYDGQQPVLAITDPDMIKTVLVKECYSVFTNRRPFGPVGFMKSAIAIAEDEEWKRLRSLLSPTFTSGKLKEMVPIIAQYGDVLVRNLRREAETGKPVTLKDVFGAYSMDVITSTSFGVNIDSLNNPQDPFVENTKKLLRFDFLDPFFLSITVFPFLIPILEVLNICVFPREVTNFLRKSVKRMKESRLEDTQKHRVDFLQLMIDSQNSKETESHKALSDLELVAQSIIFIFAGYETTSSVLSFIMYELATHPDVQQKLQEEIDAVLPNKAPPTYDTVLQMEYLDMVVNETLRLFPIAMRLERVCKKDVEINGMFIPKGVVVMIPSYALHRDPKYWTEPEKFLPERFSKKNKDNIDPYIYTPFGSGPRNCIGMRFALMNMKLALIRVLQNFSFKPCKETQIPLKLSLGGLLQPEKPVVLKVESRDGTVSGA

With `CC(C)c1nc(CN(C)C(=O)N[C@H](C(=O)N[C@H](CC[C@H](Cc2ccccc2)NC(=O)OCc2cccnc2)Cc2ccccc2)C(C)C)cs1`, the values for the K at Cytochrome P450 3A4 [1] and on Cytochrome P450 3A4 [2] were 0.32 s⁻¹ and 7 s⁻¹, respectively. For the same compound, the Tm on Cytochrome P450 3A4 [3] came out at 55.6 °C; at Cytochrome P450 3A4 [11], 57.2 °C. The Kd is 65 nM at Cytochrome P450 3A4 [4], 25 nM on Cytochrome P450 3A4 [8] and 5 nM on Cytochrome P450 3A4 [9]. At Cytochrome P450 3A4 [5], this compound registered a half-inhibitory concentration (IC50) of 130 nM. Moreover, on Cytochrome P450 3A4 [6], the outcome was Active. In addition, the Ratio worked out at 2 at Cytochrome P450 3A4 [7] and 5 on Cytochrome P450 3A4 [10].

Take `CC(C)c1nc(CN(C)C(=O)N[C@H](C(=O)N[C@H](CC[C@H](Cc2ccccc2)NC(=O)OCc2cnco2)Cc2ccccc2)C(C)C)cs1`: the figures for the K on Cytochrome P450 3A4 [1] and on Cytochrome P450 3A4 [2] were 0.2 s⁻¹ and 2.2 s⁻¹, respectively. In addition, the Tm at Cytochrome P450 3A4 [3] amounted to 53.2 °C; at Cytochrome P450 3A4 [11], 54.8 °C. For the same compound, the values for the Kd on Cytochrome P450 3A4 [4] and on Cytochrome P450 3A4 [8] were 970 nM and 570 nM, respectively. The compound also returned an IC50 against Cytochrome P450 3A4 [5] of 3400 nM. Besides, at Cytochrome P450 3A4 [6], the Activity was found to be 60%.

Take `CC(C)c1nc(CN(C)C(=O)N[C@H](C(=O)N[C@H](CC[C@H](Cc2ccccc2)NC(=O)OCc2cnc[nH]2)Cc2ccccc2)C(C)C)cs1`: the K came to 0.17 s⁻¹ at Cytochrome P450 3A4 [1] and 1.9 s⁻¹ at Cytochrome P450 3A4 [2]. Moreover, the Tm at Cytochrome P450 3A4 [3] worked out at 55.5 °C; on Cytochrome P450 3A4 [11] it was 56.5 °C. In addition, the Kd turned out to be 67 nM at Cytochrome P450 3A4 [4] and 22 nM at Cytochrome P450 3A4 [8]. This compound returned an IC50 against Cytochrome P450 3A4 [5] of 280 nM. In addition, on CYP3A4, the selectivity ratio came to 2. Moreover, the Activity result on Cytochrome P450 3A4 [6] is given as “Not Active”. Besides, on Cytochrome P450 3A4 [7], the Ratio worked out at 2.

The values above are taken from ChEMBL document CHEMBL2346540 (J Med Chem, 2013).
